In ChEMBL document CHEMBL1152975, “Design and synthesis of orally bioavailable serum and glucocorticoid-regulated kinase 1 (SGK1) inhibitors” (Bioorg Med Chem Lett, 2009):

Assays:
[1] = target: T1, Serine/threonine-protein kinase Sgk1 (Homo sapiens, UniProt O00141); test: Inhibition of SGK1 by fluorescence polarization assay
T1 sequence (O00141 whole entry): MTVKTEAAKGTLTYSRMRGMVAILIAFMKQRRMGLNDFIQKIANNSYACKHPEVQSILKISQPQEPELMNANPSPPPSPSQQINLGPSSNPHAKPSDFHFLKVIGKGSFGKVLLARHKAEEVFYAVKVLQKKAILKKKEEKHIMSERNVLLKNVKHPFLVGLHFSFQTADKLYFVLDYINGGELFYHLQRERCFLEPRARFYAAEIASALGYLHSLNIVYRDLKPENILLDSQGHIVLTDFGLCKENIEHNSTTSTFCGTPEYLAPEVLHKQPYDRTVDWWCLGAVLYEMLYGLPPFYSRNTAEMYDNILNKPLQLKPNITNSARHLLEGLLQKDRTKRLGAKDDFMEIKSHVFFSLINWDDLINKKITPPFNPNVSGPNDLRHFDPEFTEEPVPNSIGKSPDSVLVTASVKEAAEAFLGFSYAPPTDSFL

[2] = target: T1, Serine/threonine-protein kinase Sgk1; test: Inhibition of SGK1-mediated epithelial sodium channel activity in human M-1 cells assessed as short circuit current by whole cell electrophysiological transepithelial experiment; type: cell-based
[3] = Volume of distribution at steady state in rat by discrete study; type: ADME, organism-based; details: in vivo, read-out: Vdss
Method in brief: (§1)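 Each compound was dosed on its own (discrete study) to rats, iv and orally. Clearance, Vdss and terminal half-life come from the iv arm; oral AUC0–t and dose-normalized AUC0–t come from the oral arm.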

[4] = AUC (0 to t) in po dosed rat by discrete study; type: ADME, organism-based; details: plasma; method in brief: as §1
Rattus norvegicus [5] = test: Dose normalized AUC (0 to t) in po dosed rat by discrete study; type: ADME, organism-based; details: in vivo; method in brief: as §1
[6] = Plasma clearance in rat by discrete study; type: ADME, organism-based; method in brief: as §1
[7] = Terminal half life in iv dosed rat by discrete study; type: ADME, organism-based; details: in vivo, read-out: beta t1/2; method in brief: as §1
[8] = Terminal half life in iv dosed rat by cassette dosing; type: ADME, organism-based; details: in vivo, read-out: beta t1/2
Method in brief: (§2)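 Rats were given a cassette of four compounds as one mixture, dosed iv and orally. Clearance, Vdss and terminal half-life come from the iv arm; oral AUC0–t and dose-normalized AUC0–t come from the oral arm.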

[9] = Plasma clearance in rat by cassette dosing; type: ADME, organism-based; method in brief: as §2
[10] = Volume of distribution at steady state in rat by cassette dosing; type: ADME, organism-based; details: in vivo, read-out: Vdss; method in brief: as §2
Rattus norvegicus [11] = test: Dose normalized AUC (0 to t) in po dosed rat by cassette dosing; type: ADME, organism-based; details: in vivo; method in brief: as §2
[12] = AUC (0 to t) in po dosed rat by cassette dosing; type: ADME, organism-based; details: plasma; method in brief: as §2
[13] = Dissociation constant, pKa of the compound; type: physicochemical

Row | SMILES | IC50 [1] | IC50 [2] | half-life [8] | clearance [9] | Vd [10] | AUC (Rattus norvegicus [11]) | AUC(0-t) [12] | also measured
1 | CC(C)(C(=O)O)c1ccc(-c2c[nH]c3ncc(-c4ccccc4)cc23)cc1 | 50 nM | 1460 nM |  |  |  |  |  | 
2 | O=C(O)Cc1ccc(-c2c[nH]c3ncc(-c4ccc5ccccc5c4)cc23)cc1 |  | 880 nM |  |  |  |  |  | Vd [3]: 1.3 L/kg; AUC(0-t) [4]: 467 ng·h/mL; AUC (Rattus norvegicus [5]): 225 ng·h/mL/mg/kg; clearance [6]: 21.3 mL/min/kg; half-life [7]: 4.22 h
3 | CCc1cc(-c2c[nH]c3ncc(-c4ccccc4)cc23)ccc1C(=O)O | 20 nM | 710 nM | 1.62 h | 9.4 mL/min/kg | 0.43 L/kg | 600 ng·h/mL/mg/kg | 1500 ng·h/mL | 
4 | O=C(O)c1ccc(-c2c[nH]c3ncc(-c4ccccc4)cc23)cc1 |  | 1300 nM |  |  |  |  |  | pKa [13]: 4.2; Vd [3]: 8.8 L/kg; AUC(0-t) [4]: 392 ng·h/mL; AUC (Rattus norvegicus [5]): 154 ng·h/mL/mg/kg; clearance [6]: 64.4 mL/min/kg; half-life [7]: 9.4 h
5 | NCc1ccc(-c2c[nH]c3ncc(-c4ccccc4)cc23)cc1 | 400 nM |  |  |  |  |  |  | 
6 | CC(C(=O)O)c1ccc(-c2c[nH]c3ncc(-c4ccc5ccccc5c4)cc23)cc1 (centres undefined) | 125 nM |  |  |  |  |  |  | 
7 | CC(=O)c1ccc(-c2c[nH]c3ncc(-c4ccccc4)cc23)cc1 | 5000 nM |  |  |  |  |  |  | 
8 | CC(C)(C(=O)O)c1ccc(-c2c[nH]c3ncc(-c4ccc5ccccc5c4)cc23)cc1 | 63 nM | 870 nM | 4.4 h | 4.32 mL/min/kg | 0.67 L/kg | 2100 ng·h/mL/mg/kg | 4170 ng·h/mL | 
9 | CC(C)(C(=O)O)c1ccc(-c2c[nH]c3ncc(-c4cccc(C#N)c4)cc23)cc1 | 40 nM | 2000 nM | 8.13 h | 6.56 mL/min/kg | 2.5 L/kg | 905 ng·h/mL/mg/kg | 1910 ng·h/mL | 
10 | CC(C)Cc1cc(-c2c[nH]c3ncc(-c4ccccc4)cc23)ccc1C(=O)O | 5 nM | 580 nM | 1.17 h | 21.9 mL/min/kg | 0.62 L/kg | 176 ng·h/mL/mg/kg | 373 ng·h/mL | 
11 | c1ccc(-c2cnc3[nH]cc(-c4ccc(-c5nnn[nH]5)cc4)c3c2)cc1 | 160 nM |  |  |  |  |  |  | pKa [13]: 4.9
12 | COC(=O)c1ccc(-c2c[nH]c3ncc(-c4ccccc4)cc23)cc1 | 3160 nM |  |  |  |  |  |  | 
13 | O=C(O)c1ccc(-c2c[nH]c3ncc(-c4ccccc4)cc23)cc1C1CCCC1 [GSK-650394] |  |  | 1.58 h | 25.7 mL/min/kg | 0.77 L/kg | 134 ng·h/mL/mg/kg | 313 ng·h/mL | 
